The labels stand for the following.
B1: tRNA (parent)
chain: GUUCCGUUGGCGUAAUGGUAACGCGUCUCCCUCCUAAGGAGAAGACUGCGGGUUCGAGUCCCGUACGGAACG

Variants at the floor of the assay were thinned out. Where only a bound is given, the exact number is not on record here.

In the data set the parent is B1. In words: yeast fitness relative to wild type (ratio to wild type); higher = fitter; tRNA-Arg(CCU), competitive growth, 37 C, YPD. An outline of the steps:
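For this measurement, the tRNA-Arg(CCU) gene was varied by chemical synthesis at a 3% per-site mutation rate across 69 sites, and each variant was placed at the native genomic locus in Saccharomyces cerevisiae. The pooled strains went through a 24-hour competition in YPD at 37°C in six parallel replicates, with amplicons from start and end populations read by 100-nucleotide paired-end sequencing. Darwinian fitness relative to wild type followed from the change in each genotype's frequency. Genotypes needed ≥ 100 starting reads, and estimates < 0.5 were set to 0.5.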
For the variant GUUCAGUUGGCGUAAUGGUAACGCCUCUCCCUCCUAAGGAGAAGACUGCGGGUUCCAGUCCCGUACGGAACG [C5A G25C G56C], the yeast fitness is no more than 0.5. Take GUUCCGUUGGCGUAAUGGUAACGCGUCUCCCUCCUAAGGAGAAGACUGCGAGUUCGAGUCCCGUAGGGAACG [G51A C66G]: the yeast fitness came out at 0.704. For GUUCCGUUGGCGUAAUGGUAGCGCGUGUCCCUCCUAAGGAGAAGACUGCGGGUUCGAGUGCCGUACGGACCG [A21G C27G C60G A70C] the value was no more than 0.5; for GUUCUGUUGGAGUAAUGGUAAGGCGUCUCCCUCCUAAGGAGAAGACUGCGGGUUGGAGUGCCGUACGGAACG [C5U C11A C22G C55G C60G], 0.997. The result for GUUCCGUUGGCGUCAUGGUAACGCGUUUCCCUCGUAAGGAGAAGACUGCGAGUUCGAGUCCCGUACUGAACG [A14C C27U C34G G51A G67U] reads no more than 0.5; that for GUUCCGUUGGCGUAAUGGUAACGCGUCUCCCUCCUAAGGAAAAGACUCCGGGUUCGAGUCCCGUACCGAACG [G41A G48C G67C], no more than 0.5.

Regarding GUUCCGAUGGCGUAAUGGUAACGCGUCUUCCUCCUAAGGAGAAGACUGCGGGUUCGCGUCCCGUACGGAACG [U7A C29U A57C], the yeast fitness was no more than 0.5. The result for GAUCCGUUGGCCUAAUGGUAACGCGUCUCCCUCCUCAGGAGAAGACUGCGGGUUCGAGUCCCGUACGGAACG [U2A G12C A36C] reads no more than 0.5; that for GUUCCGUUGGCGUAAUGGUACCGCGUCUCCCUCCUAAGGCGAAGACUGCGGGUUCGAGUCCCGUACGGAACG [A21C A40C], 0.734; that for GUUCCGUUGGGGUAAUGGUAACGCGUCUCCCUCCUAAGGAGUAGACUGCGGGUUCGAGUCCCGUAGUGAACG [C11G A42U C66G G67U], no more than 0.5. For GUUCCGUUGGCGUAAUGGUAGCGCGUCUCCCUCCUAAGGAGAACACUGCGGGUUCGAGUCCCGUACGGUACG [A21G G44C A69U] the value was 0.681.

As to GUUCCGUUGGCGUAGUGGUAACGCGUCUCCCUCCUAAAGCCAAGACUGUGGGUUCGAGUCCCGUACGGAACG [A15G G38A A40C G41C C49U], the yeast fitness stood at 0.597. The result for GUUCCGUUGGCGUAAUGGUAACGCGUCUCCCUCCUAAGGAGAAGACUGCGGGUUCGGGUCCCGUACGGAGCG [A57G A70G] reads 0.889; that for GUUACGUUGGCGUAAUGGUAACGCGGCUGCCUCCUAAGGAGAAGACGGCGGGUUCGAGGCCCGUACGGAACG [C4A U26G C29G U47G U59G], no more than 0.5; that for GUUCCGUUGGCGUAAUGGUAACGGGUCUCCCUCGUAAGGAGAAGACUGCGGGUUCGAGUCCCGUACGGACCG [C24G C34G A70C], no more than 0.5.

Regarding GUUCCGUUGGCGUAAUGGUAACGCGUCUCCCUCCUGUGGAGAAGACUGCGGGUUCGAGUCCCGUACGGCACG [A36G A37U A69C], the yeast fitness was found to be 0.663.

As to GUUCCGUUGGCGUAAUGGUAACGCGUCUCCCUCCUAACGAGAAGACUGCGGGUCCGAGUCCCGUACGGAACG [G38C U54C], the yeast fitness was 0.82. For GUUCCGUUGGCGUUAUGGUAACGCGGCUCCCUCCUAAGGAGAAGACUGCGGGUUCAAGUCCCGUGUGGAACG [A14U U26G G56A A65G C66U] the value was no more than 0.5; for GUUCAGUUGGAGUAAUGGUAACGUGCCUUCGUCCUAAGGAGGAGACUGCGGGUUCGAGUCCCGUACGGAACG [C5A C11A C24U U26C C29U C31G A42G], no more than 0.5. For GUUCCGUUGGCGUAAUGGUGACGCGUCUCCCUCCUAAGGGGAAGACUGCCGGUUCGAGUCCCGUACGGAACG [A20G A40G G50C], the yeast fitness stood at 0.574. For the variant GUGCCGUUGGCGGAAUGGUAACGCGUCUCAAUCCUAAGGAGAAGACUGCGGGUUCGAGUCCCGUACGGAACG [U3G U13G C30A C31A], the yeast fitness was no more than 0.5.

As for GUUCCAUUGGCGUAAUGGUAACGCGUCUCCCUCCUAAGGAGAGGACUGCGGGUUCGAGUCCCGUACGGAACG [G6A A43G], the yeast fitness worked out at 0.801. For GUUCCGUUGGCGUAAUGGUAACGCGUCGCCCUCCUAAUGAGAAGACUGCGGGUUCGAGUCCCGUACGGAACG [U28G G38U] the value was 0.711.

Turning to GUUCCGUUGGCGUAAUGGUCACGCGUCUCCCUCCUAAGGAGAAGACUGCGGGUUCGAGUUCCGUACGGUACG [A20C C60U A69U], the yeast fitness turned out to be 0.617. For GUUCGGUUGGCGUAAUGGUAACGCGUCUCCCACCUAAGGAGAAGACUGCGGGUUCAAGUCCCGUACGGAACG [C5G U32A G56A] the value was 0.634; for GUUCCGUUGGCGUAAUGGUAACGCGUCUCCCUCCUAAGGUGAAGACUGCGGGUUCGAGUCCCGUACGGAACG [A40U], 0.988. The result for GUUCCGUUGGCGUAAUGGUAACGAGUCUACCUCCUAAGGAGAAAAGUGCAGGUUCGAGUCCCGUUCGGAACG [C24A C29A G44A C46G G50A A65U] reads 0.556; that for GUUCAGUUGGCGUAAUGGUAACGCGUCUCCCUCCUAAGCAGAAGACUGCGGGUUCGAGUCCCGUACGGAACG [C5A G39C], 0.673; that for GUUCCGUUGGAGUUAUGGUAACGCGUUUCCCUCCUAAGGAGAAGACUGCGGGUUCGAGUCCCGUACGGAACG [C11A A14U C27U], no more than 0.5. The result for GUUCCGUUGGCGUAAUGGUAACGCGUCUGCCUCCUAAGGAGAAGACUGCGGGUCCGAGUCCCGUACGGAACG [C29G U54C] reads 0.664; that for GUUCCGUUGGCGUAAUGGUAACGCGUCUCUCUACUAAGGAGAAGACUGCGGGUUCGAGUCCCGUACGGAACG [C30U C33A], 0.672.

Take GUUCCGUUGGCGUAAUGGUAACGCGUCUCCCUCCUAAGGAGAAGUCUGCGGGUUAGAGUCCCGUACGGAACG [A45U C55A]: the yeast fitness turned out to be 0.566. In the case of GUUCCGUUGGCGUAAUGGUAACGCGUCUCCCUCCUAAGGAGAAGACCACGGGUUCGAGUCCCGUACGGAACG [U47C G48A], the yeast fitness worked out at 0.96.

On to GUUCGGUUGGAGUAAUGGUAACGCGUCUCCCUCCUAAGGCGAAGACUGCGGGUUCGAGCCCCGUACGGAACG [C5G C11A A40C U59C], for which the yeast fitness was no more than 0.5. Turning to GUUCCGUUGGCGUAAUGGUAACGCGUUUCUCUCGUACGGAGAAGACUGCGGGUUCGAGUCCCGUACGGCACG [C27U C30U C34G A37C A69C], the yeast fitness was no more than 0.5.

In the case of GUUGCCUUGGCGUAAUGGUAACGCAUCUACAUGCUAAGGACAAGACUGCGGGUUCGAGUCCCGUACGGAACG [C4G G6C G25A C29A C31A C33G G41C], the yeast fitness was no more than 0.5. The result for GUUCCGUUGGCGUAAUGGUAACGCGUCUCCCUCCUAAGGAGAAGACUGCGGGUUCGCGUCCCGGACGGAACG [A57C U64G] reads 0.512; that for GUUCCGUUGGCGUAAUGGUAACGCGUCUCCCUCCUAACGAGAAGACUGCGGGUUCUAGUCCCGUACGGAACG [G38C G56U], 0.633.
